# Laboratory results taken from article PMC3286832 (Nature Communications, 2011).
# Numbering of substitutions follows the chain as printed. Numbers in names are those of the source.
# B1: GLP–N: N-terminal fragment of GLP (residues 191–280) containing K205 (protein)
# chain: LPAPGADVKVHRARKTMPKSVVGLHAASKDPREVREARDHKEPKEEINKNISDFGRQQLLPPFPSLHQSLPQNQCYMATTKSQTACLPFV
# modifications: left off: GST, end not stated, kept
# B2: GLP–N K205-methylated: GLP–N methylated in vitro at K205 (protein, UniProt Q9H9B1 191-280, looked up, fragment)
# chain: B1 chain
# modifications: K205 methylated
# B3: GLP–N K205R: methylation deficient K205R mutant of GLP–N (protein, UniProt Q9H9B1 191-280, looked up, variant K205R)
# chain: B1 chain with K15R
# B4: G9a: H3K9 methyltransferase G9a (protein, UniProt Q96KQ7 2-1210, looked up)
# Histone-lysine …: AAAAGAAAAAAAEGEAPAEMGALLLEKETRGATERVHGSLGDTPRSEETLPKATPDSLEPAGPSSPASVTVTVGDEGADTPVGATPLIGDESENLEGDGDLRGGRILLGHATKSFPSSPSKGGSCPSRAKMSMTGAGKSPPSVQSLAMRLLSMPGAQGAAAAGSEPPPATTSPEGQPKVHRARKTMSKPGNGQPPVPEKRPPEIQHFRMSDDVHSLGKVTSDLAKRRKLNSGGGLSEELGSARRSGEVTLTKGDPGSLEEWETVVGDDFSLYYDSYSVDERVDSDSKSEVEALTEQLSEEEEEEEEEEEEEEEEEEEEEEEEDEESGNQSDRSGSSGRRKAKKKWRKDSPWVKPSRKRRKREPPRAKEPRGVNGVGSSGPSEYMEVPLGSLELPSEGTLSPNHAGVSNDTSSLETERGFEELPLCSCRMEAPKIDRISERAGHKCMATESVDGELSGCNAAILKRETMRPSSRVALMVLCETHRARMVKHHCCPGCGYFCTAGTFLECHPDFRVAHRFHKACVSQLNGMVFCPHCGEDASEAQEVTIPRGDGVTPPAGTAAPAPPPLSQDVPGRADTSQPSARMRGHGEPRRPPCDPLADTIDSSGPSLTLPNGGCLSAVGLPLGPGREALEKALVIQESERRKKLRFHPRQLYLSVKQGELQKVILMLLDNLDPNFQSDQQSKRTPLHAAAQKGSVEICHVLLQAGANINAVDKQQRTPLMEAVVNNHLEVARYMVQRGGCVYSKEEDGSTCLHHAAKIGNLEMVSLLLSTGQVDVNAQDSGGWTPIIWAAEHKHIEVIRMLLTRGADVTLTDNEENICLHWASFTGSAAIAEVLLNARCDLHAVNYHGDTPLHIAARESYHDCVLLFLSRGANPELRNKEGDTAWDLTPERSDVWFALQLNRKLRLGVGNRAIRTEKIICRDVARGYENVPIPCVNGVDGEPCPEDYKYISENCETSTMNIDRNITHLQHCTCVDDCSSSNCLCGQLSIRCWYDKDGRLLQEFNKIEPPLIFECNQACSCWRNCKNRVVQSGIKVRLQLYRTAKMGWGVRALQTIPQGTFICEYVGELISDAEADVREDDSYLFDLDNKDGEVYCIDARYYGNISRFINHLCDPNIIPVRVFMLHQDLRFPRIAFFSSRDIRTGEELGFDYGDRFWDIKSKYFTCQCGSEKCKHSAEAIALEQSRLARLDPHPELLPELGSLPPVNT
# B5: G9a double mutant (Y1067V/Y1154F): G9a double mutant coexpressed with hDNMT3A (protein, UniProt Q96KQ7 2-1210, looked up, variant Y1067V Y1154F)
# Histone-lysine …: B4 Histone-lysine … with Y1066V, Y1153F
# B6: GLP: G9a-like protein, wild-type (protein)
# chain: MAAADAEAVPARGEPQQDCCVKTELLGEETPMAADEGSAEKQAGEAHMAADGETNGSCENSDASSHANAAKHTQDSARVNPQDGTNTLTRIAENGVSERDSEAAKQNHVTADDFVQTSVIGSNGYILNKPALQAQPLRTTSTLASSLPGHAAKTLPGGAGKGRTPSAFPQTPAAPPATLGEGSADTEDRKLPAPGADVKVHRARKTMPKSVVGLHAASKDPREVREARDHKEPKEEINKNISDFGRQQLLPPFPSLHQSLPQNQCYMATTKSQTACLPFVLAAAVSRKKKRRMGTYSLVPKKKTKVLKQRTVIEMFKSITHSTVGSKGEKDLGASSLHVNGESLEMDSDEDDSEELEEDDGHGAEQAAAFPTEDSRTSKESMSEADRAQKMDGESEEEQESVDTGEEEEGGDESDLSSESSIKKKFLKRKGKTDSPWIKPARKRRRRSRKKPSGALGSESYKSSAGSAEQTAPGDSTGYMEVSLDSLDLRVKGILSSQAEGLANGPDVLETDGLQEVPLCSCRMETPKSREITTLANNQCMATESVDHELGRCTNSVVKYELMRPSNKAPLLVLCEDHRGRMVKHQCCPGCGYFCTAGNFMECQPESSISHRFHKDCASRVNNASYCPHCGEESSKAKEVTIAKADTTSTVTPVPGQEKGSALEGRADTTTGSAAGPPLSEDDKLQGAASHVPEGFDPTGPAGLGRPTPGLSQGPGKETLESALIALDSEKPKKLRFHPKQLYFSARQGELQKVLLMLVDGIDPNFKMEHQNKRSPLHAAAEAGHVDICHMLVQAGANIDTCSEDQRTPLMEAAENNHLEAVKYLIKAGALVDPKDAEGSTCLHLAAKKGHYEVVQYLLSNGQMDVNCQDDGGWTPMIWATEYKHVDLVKLLLSKGSDINIRDNEENICLHWAAFSGCVDIAEILLAAKCDLHAVNIHGDSPLHIAARENRYDCVVLFLSRDSDVTLKNKEGETPLQCASLNSQVWSALQMSKALQDSAPDRPSPVERIVSRDIARGYERIPIPCVNAVDSEPCPSNYKYVSQNCVTSPMNIDRNITHLQYCVCIDDCSSSNCMCGQLSMRCWYDKDGRLLPEFNMAEPPLIFECNHACSCWRNCRNRVVQNGLRARLQLYRTRDMGWGVRSLQDIPPGTFVCEYVGELISDSEADVREEDSYLFDLDNKDGEVYCIDARFYGNVSRFINHHCEPNLVPVRVFMAHQDLRFPRIAFFSTRLIEAGEQLGFDYGERFWDIKGKLFSCRCGSPKCRHSSAALAQRQASAAQEAQEDGLPDTSSAAAADPL
# modifications: left off: HA, end not stated, kept
# B7: GLP K199R: HA–GLP K199R mutant (protein)
# chain: B6 chain with K199R
# modifications: left off: HA, end not stated, kept
# B8: GLP K205R: HA–GLP K205R mutant (protein)
# chain: B6 chain with K205R
# modifications: left off: HA, end not stated, kept
# B9: GLP K209R: HA–GLP K209R mutant (protein)
# chain: B6 chain with K209R
# modifications: left off: HA, end not stated, kept
# How the values were obtained:
# [1] = target: GLP catalytic SET domain (Homo sapiens, UniProt Q9H9B1); test: In vitro methylation assay with GLP catalytic SET domain; format: biochemical; details: [methyl-3H]AdoMet, SDS–PAGE and fluorography / autoradiogram
# Method in brief: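 E. coli-expressed hG9a or hGLP SET domain (1.6 μM) was incubated with 13.0 μM substrate (mDnmt3a N-terminal fragments or other GST-tagged proteins) and 2.8 μM [methyl-3H]AdoMet in 20 mM Tris–HCl pH 8.5 at 30 °C for 8 min. Products were resolved by SDS–PAGE and detected by fluorography/autoradiography.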
# [2] = test system: MPP8; test: In vitro GST pull-down of GLP–N with in vitro translated MPP8; format: binding; details: GST–GLP–N (residues 191–280), in vitro translated 35S–MPP8, autoradiography
# Method in brief: (§1)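 GST–hGLP–N (residues 191–280, WT or K205R; 3 μg) was premethylated with 3 μg 6xHis–hGLP–SET (residues 955–1,298) and 1.5 mM AdoMet at 30 °C for 2 h. It was immobilised on glutathione agarose (4 °C, 1 h, 1 M NaCl buffer) and washed. Beads were incubated with in vitro translated 35S-labelled full-length MPP8 (WT or W80A) at 4 °C for 2 h, washed with 300 mM NaCl binding buffer, and analysed by SDS–PAGE autoradiography. Input was 5%.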
# [3] = test system: MPP8–W80A; test: GST pull-down of GLP–N with MPP8-W80A; format: binding; details: in vitro translated 35S–MPP8–W80A
# Method in brief: as §1
# [4] = test system: hDNMT3A K47 methylation in 293T cells; test: Methylation in 293T cells; format: cell-based, human; details: coexpression in 293T cells, metabolic labelling with 3H-Met or western blot
# Method in brief: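 GLP stable knockdown 293T cells expressed Myc-hDNMT3A (WT or K47R), with or without Flag-GLP or G9a, for 36 h. Cells were starved 30 min in methionine-free medium with cycloheximide (100 μg ml−1) and chloramphenicol (40 μg ml−1), then labelled 4 h with 10 μCi ml−1 L-[methyl-3H]methionine. Myc-hDNMT3A was immunoprecipitated with anti-Myc, washed with 600 mM NaCl IPH buffer, and detected by autoradiography.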
# [5] = test system: MPP8–GLP interaction in 293T cells; test: Co-immunoprecipitation of MPP8 and GLP in 293T cells; format: cell-based, human
# Method in brief: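 293T cells (parental, or MPP8 stable knockdown for the chromodomain W80A mutant) were cotransfected with Flag-MPP8 and HA-GLP (WT, K199R, K205R or K209R) for 48 h. Lysates were immunoprecipitated with 1 μg anti-HA or anti-Flag on protein-G agarose, washed with IPH containing 300 or 600 mM NaCl, and analysed by western blot. Input was 5%.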
molecule,measurement,setting,value
B1,methylation by GLP,[1],is methylated in vitro by recombinant GLP–SET domain
same,interaction with MPP8 in GST pull-down,[2],a robust direct interaction between GLP–N and MPP8 was observed only when K205 methylation occurs
same,interaction with MPP8–W80A in GST pull-down,[3],no interaction was observed
B2,interaction with MPP8–W80A in GST pull-down,[3],no interaction was observed
B3,methylation by GLP,[1],completely abolishes this GLP-catalyzed methylation
same,interaction with MPP8 in GST pull-down,[2],completely lost the interaction with MPP8
same,interaction with MPP8–W80A in GST pull-down,[3],no interaction was observed
B4,methylation of hDNMT3A in cells,[4],markedly increased
B5,methylation of hDNMT3A in cells,[4],failed to methylate K47
B6,methylation of hDNMT3A in cells,[4],markedly increased
B7,MPP8–GLP interaction in cells,[5],had little effect
B8,MPP8–GLP interaction in cells,[5],impairs GLP–MPP8 interaction in cells
B9,MPP8–GLP interaction in cells,[5],had little effect
